The compounds below were run against Thymidine phosphorylase (Escherichia coli K-12, UniProt P07650) (assay: Inhibition of Escherichia coli thymidine phosphorylase using […] as substrate after 10 mins by spectrophotometric analysis).
Method in brief: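 Commercial E. coli TP in potassium phosphate buffer, pH 7.4, with […] substrate (1.5 mM stock). Test material incubated with the reaction mix for 10 min at 25 °C. Absorbance at 290 nm then read continuously at 10, 20 and 30 min. Substrate-free blanks were subtracted. Run in triplicate; IC50 given as mean ± SEM of three independent experiments.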

Chain of Thymidine phosphorylase (P07650 whole entry): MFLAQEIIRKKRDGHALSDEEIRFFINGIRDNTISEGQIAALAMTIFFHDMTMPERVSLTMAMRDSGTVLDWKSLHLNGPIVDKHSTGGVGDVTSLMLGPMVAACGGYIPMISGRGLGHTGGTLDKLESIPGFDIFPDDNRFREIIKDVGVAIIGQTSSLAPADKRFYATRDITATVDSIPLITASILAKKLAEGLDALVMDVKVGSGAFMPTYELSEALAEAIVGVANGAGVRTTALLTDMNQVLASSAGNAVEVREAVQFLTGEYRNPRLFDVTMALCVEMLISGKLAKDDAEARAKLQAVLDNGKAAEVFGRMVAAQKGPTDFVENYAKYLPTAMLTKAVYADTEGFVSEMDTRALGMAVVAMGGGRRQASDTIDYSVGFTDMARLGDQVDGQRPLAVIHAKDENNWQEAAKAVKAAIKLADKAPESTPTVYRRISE

IC50	Structure (SMILES)
21.8 µM	S=c1oc(-c2ccccc2Br)nn1CNc1ccccc1Cl
118 µM	S=c1oc(-c2ccccc2)nn1CNc1ccccc1Cl
23.7 µM	Cc1ccc(-c2nn(CNc3cccc(C)c3C)c(=S)o2)cc1
87.2 µM	COc1ccccc1NCn1nc(-c2ccccc2)oc1=S
17.6 µM	COc1ccccc1NCn1nc(-c2ccccc2Br)oc1=S
83.2 µM	Cc1ccc(-c2nn(CNc3ccc(C)c(C)c3)c(=S)o2)cc1
40.6 µM	COc1cccc(NCn2nc(-c3ccccc3)oc2=S)c1
84.4 µM	COc1cccc(NCn2nc(-c3ccc(C)cc3)oc2=S)c1
130 µM	Oc1ccccc1-c1nn(CNc2ccccc2Cl)c(=S)o1
58.2 µM	Cc1ccccc1NCn1nc(-c2ccc(Cl)cc2)oc1=S
69.3 µM	COc1cc(-c2nn(CNCCc3ccccc3)c(=S)o2)cc(OC)c1OC
54.7 µM	Cc1ccc(NCn2nc(-c3ccc(C)cc3)oc2=S)cc1
117 µM	COc1cc(-c2nn(CNc3ccccc3C)c(=S)o2)cc(OC)c1OC
14.4 µM	COc1ccc([N+](=O)[O-])cc1NCn1nc(-c2ccc(C)cc2)oc1=S
40.6 µM	Cc1ccc(NCn2nc(-c3ccccc3)oc2=S)cc1C
134 µM	Cc1ccc(-c2nn(CNc3ccc(Cl)c(Cl)c3)c(=S)o2)cc1
104 µM	Cc1ccc(-c2nn(CNc3ccccc3)c(=S)o2)cc1
173 µM	S=c1oc(-c2ccc(Cl)cc2)nn1CNc1ccc(Br)cc1
26.3 µM	S=c1oc(-c2ccccc2Br)nn1CNc1ccc(Br)cc1
88.7 µM	COc1ccccc1NCn1nc(-c2ccc(Cl)cc2)oc1=S
46.4 µM	S=c1oc(-c2ccc(Cl)cc2)nn1CNc1ccccc1Cl

These compounds were tested against Thymidine phosphorylase (Escherichia coli K-12) (UniProt P07650) (assay: Ratio of 7-deazaxanthine IC50 to compound IC50 for Escherichia coli thymidine phosphorylase using […] as substrate after 10 mins by spectrophotometric analysis).
Chain of Thymidine phosphorylase (Escherichia coli K-12) (P07650 whole entry, looked up): as the sequence (P07650 whole entry) above

Ratio IC50	Structure (SMILES)
2.5	COc1ccc([N+](=O)[O-])cc1NCn1nc(-c2ccc(C)cc2)oc1=S
